# RGS4 inh = inhibitors of human RGS4 | P49798 | HEK293 M3R/RGS4 inducible, Fluo-4 calcium flux; active compounds read high; triggered by carbachol at its EC20 | B-score at 10 µM | 0.45% of 310,000 active;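 active = B-score, a plate-corrected calcium signal, over three deviations above library mean, with baseline fluorescence within five deviations of library mean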;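 also: RGS4 expression induced by doxycycline in cells with stable M3 receptor; B-score is computed from the integrated fluorescence ratio over baseline after carbachol; higher B-score means a larger calcium signal and so more RGS4 inhibition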
# Target sequence (P49798 whole entry, looked up): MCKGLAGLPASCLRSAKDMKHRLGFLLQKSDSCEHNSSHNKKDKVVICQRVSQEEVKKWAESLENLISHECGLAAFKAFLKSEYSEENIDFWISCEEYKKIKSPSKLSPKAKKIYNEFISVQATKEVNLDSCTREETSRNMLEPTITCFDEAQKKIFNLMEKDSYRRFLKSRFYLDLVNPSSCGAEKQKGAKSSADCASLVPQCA
# RGS4 act = RGS4 potentiation or activation. HEK293 M3R/inducible RGS4, carbachol calcium flux Fluo4; active compounds read low. B-score at 10 µM. 0.92% of 310,000 active. AID 463111;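 active = B-score of the integrated calcium signal more than 4 SD below the library mean, with starting fluorescence not abnormally high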;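 also: negative B-score means reduced calcium response which marks RGS4 activation or potentiation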
#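 Assay system: HEK293 FlpIn-TREx cells, stable M3R, doxycycline-inducible RGS4 / Probe or stimulus: carbachol, ECmax concentration / Times: overnight RGS4 induction, 30 min dye load 37 °C, 20 min compound RT / Signal: kinetic calcium fluorescence imaging with Fluo4-AM dye, 2 µM / Measure: Agonist-evoked peak-minus-minimum fluorescence over baseline, integrated ratio, B score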
# MrgX1 ag = human MrgX1 receptor agonism, primary screen. 0.44% of 310,000 active. MrgX1-HEK293 cells, Fluo-4 calcium fluorescence, agonist mode; active compounds read high. B-score at 10 µM. AID 588627. Q96LB2;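 active = calcium response B-score plate-corrected fluorescence ratio at least 3 library SD, with starting fluorescence B-score inside 5 SD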
# Target sequence (Q96LB2 whole entry, looked up): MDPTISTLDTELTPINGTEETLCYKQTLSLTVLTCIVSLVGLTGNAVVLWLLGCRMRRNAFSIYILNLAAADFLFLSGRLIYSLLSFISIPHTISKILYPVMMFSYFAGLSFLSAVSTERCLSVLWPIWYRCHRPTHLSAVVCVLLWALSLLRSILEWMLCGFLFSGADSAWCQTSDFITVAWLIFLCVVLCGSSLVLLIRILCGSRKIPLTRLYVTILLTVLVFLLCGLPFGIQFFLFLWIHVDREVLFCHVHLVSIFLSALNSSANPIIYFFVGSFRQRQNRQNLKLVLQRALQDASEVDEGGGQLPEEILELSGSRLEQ
#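 System – MrgX1-expressing HEK293 cells · Incubation – cells plated overnight, dye loaded 0.5 h 37 °C, 0.5 h room temperature · Technique – kinetic Fluo-4 NW fluorescence of intracellular calcium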
# MrgX1 antag = blocks BAM8-22 activation of human MrgX1 receptor; MRGX1-HEK293 calcium flux, Fluo-4, BAM8-22 antagonism; active compounds read low; AID 588676; 1.3% of 310,000 active; B-score at 10 µM;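 active = calcium-response B-score plate-corrected more than 3 library SD below zero, starting fluorescence within 5 deviations, no agonist response on first addition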;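 also: peak minus trough fluorescence over baseline after final BAM8-22 challenge near maximal dose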
# MrgX1 allo act = human MrgX1 positive allosteric modulation, primary screen; MrgX1-HEK293, Fluo-4 calcium flux, FDSS; active compounds read high; 0.63% of 310,000 active; AID 588675; Q96LB2; B-score at 10 µM;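 active = plate-corrected calcium response at least 3 library SD above typical, normal starting fluorescence, not activating the receptor alone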;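 also: compound read alongside a low EC10 to EC30 dose of BAM8-22 agonist; peak minus trough fluorescence over baseline measured at the second addition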
# MrgX1 ant reconf = reconfirmed antagonist of human MrgX1 receptor signaling. shares compounds with MrgX1 antag. MrgX1-HEK293, BAM8-22 calcium flux, Fluo-4; active compounds read low. remaining BAM8-22 calcium response % of control (active compounds read low), % at 10 µM. 19% of 2,300 active;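 active = remaining agonist calcium response no higher than 100% minus 3 SD of agonist-only control wells, with starting fluorescence near control levels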;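 also: agonist BAM8-22 given at a near maximal EC90 to ECmax level; peak minus minimum fluorescence divided by baseline after agonist addition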
# HEK293 Ca flux = counter-screen for MrgX1 antagonists: effect in parental HEK293 cells; fluorescence ratio F(max-min)/F0 at 10 µM; Fluo-4 calcium fluorescence, FDSS; shares compounds with MrgX1 antag; 2% of 4,000 active;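 active = duplicate-averaged calcium fluorescence ratio at least three times the standard deviation of buffer wells, a nonspecific response in parental cells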
# HEK293 Ca counter = counter-screen for MrgX1 allosteric activators: effect in parental HEK293 cells; shares compounds with MrgX1 antag; parental HEK293 calcium flux, Fluo-4 fluorescence ratio; active compounds read high; fluorescence ratio F(max-min)/F0 at 10 µM; 0.4% of 4,000 active;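 active = calcium fluorescence ratio, averaged over duplicates, at least 3 SD of the buffer-well ratio, meaning a nonspecific response in receptor-free cells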;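 also: untransfected parental HEK293 lacking MrgX1 used as counterscreen for MrgX1 allosteric activators; fluorescence change taken during the second addition on a kinetic imager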
# HEK293 Ca cntr2 = activity in parental HEK293 cells lacking MrgX1 receptor. shares compounds with MrgX1 antag. Fluo-4 calcium fluorescence (FDSS); active compounds read high. fluorescence ratio F(max-min)/F0 at 10 µM. 8.7% of 4,000 active;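 active = calcium fluorescence ratio at least three times the spread of buffer wells, meaning a non-specific response in parental cells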
# The depositor's hits bear a star; i = inactive; / = no result given. Compounds with a hit are over-represented: about 3.5% of the library has one in this group of screens.
SMILES,RGS4 inh,RGS4 act,MrgX1 ag,MrgX1 antag,MrgX1 allo act,MrgX1 ant reconf,HEK293 Ca flux,HEK293 Ca counter,HEK293 Ca cntr2
Cc1ccc2oc(=O)c3cc(C(=O)NCCCN4CCCCCC4)sc3c2c1,i,i,i,i,i,/,/,/,/
CC(C)(C)c1ccc(COc2ccsc2C(=O)O)cc1,i,i,i,i,i,/,/,/,/
CC1(c2ccc(OC(F)F)cc2)NC(=O)N(CC(=O)Nc2ccc(S(N)(=O)=O)cc2)C1=O (configuration not stated),i,i,i,-6.9*,i,i,i,i,i
CCOC(=O)c1oc2ccccc2c1CSc1nnnn1-c1ccc(OC)cc1,i,i,i,-7.1*,i,i,i,i,i
Cc1cc2nc(=O)c(/C=C3\C=Nc4ccccc43)c(N)n2o1,i,i,i,i,i,/,/,/,/
CC(C)(C)c1ccc(OCCC(=O)OCC(=O)NC2CCS(=O)(=O)C2)cc1 (configuration not stated),i,i,i,-5.3*,i,i,i,i,i
COc1ccccc1C(=O)NNC(=O)c1ccc(F)cc1,i,i,i,i,i,/,/,/,/
COc1ccc(-n2nnnc2SCC(=O)c2cccc(OC)c2)cc1,i,i,i,-4.6*,i,i,i,i,i
CCCC1C(C#N)=C(N)Oc2n[nH]c(C(C)(C)C)c21 (configuration not stated),i,i,i,-5.1*,i,i,i,i,i
Cc1ccc2[nH]c3c(NCc4ccccc4)ncnc3c2c1,i,i,i,-7.4*,i,i,i,i,i
S=C(Nc1ccc(Cl)cc1Cl)Nc1ccccc1Oc1ccccc1,i,i,i,i,i,/,/,/,/
CS(=O)(=O)c1ccc(CNC(=O)C2(C(F)(F)F)C/C(=C/CCO)CCCO2)cc1 (configuration not stated),i,i,i,-4.8*,i,i,i,i,i
CC(=O)Nc1ccc(S(=O)(=O)NCCC(=O)N2CCc3ccccc32)cc1,i,i,i,i,i,/,/,/,/
CCOc1cc(C(=O)Nn2cnnc2)cc(OCC)c1OCC,i,i,i,-4.6*,i,i,i,i,i
S=C(Nc1ccccc1)Nc1ccc(Br)cc1,i,i,i,-7.3*,i,69%*,i,i,i
CCN(CC(=O)Nc1ccc2c(c1)OCCO2)c1nc(-c2cccnc2)nc2ccccc12,i,i,i,-11*,i,i,i,i,i
O=C(COc1ccc(CO)cc1Cl)Nc1ccc(F)cc1,i,i,i,-6.6*,i,85%*,i,i,i
O=C1CCc2cc(S(=O)(=O)N3CCCCC3)cc3c2N1CC3,i,i,i,i,i,/,/,/,/
CC(=O)N1CCN(C(=O)c2cccc(NS(=O)(=O)c3ccc(Br)cc3)c2)CC1,i,i,i,i,i,/,/,/,/
CCOC(=O)NC(NC(=O)OCC)C(=O)c1ccc(F)cc1,i,i,i,-5.1*,i,i,i,i,i
Cc1occc1C(=O)N/N=C/c1cccs1,i,i,i,-10*,i,83%*,i,i,i
COc1ccccc1Nc1ncccc1C(=O)O,i,i,i,-8.5*,i,77%*,i,i,i
COc1cccc(C2C(C(=O)c3cccs3)=C(O)C(=O)N2CCN2CCOCC2)c1OC (configuration not stated),i,i,/,/,/,/,/,/,/
Cc1cccc(-n2ncc3c2CCCC3NC(=O)C2CCOCC2)c1C (configuration not stated),i,i,i,-5.2*,i,74%*,i,i,i
C[C@@H]1C=C(C(=O)N2CCOCC2)O[C@H](OCc2ccc(CO)cc2)C1,i,i,i,i,i,/,/,/,/
SMILES,RGS4 inh,RGS4 act,MrgX1 ag,MrgX1 antag,MrgX1 allo act,MrgX1 ant reconf,HEK293 Ca flux,HEK293 Ca counter,HEK293 Ca cntr2
O=C(c1ccc(N2CCN(C(=O)c3cccc(F)c3)CC2)cc1)c1cccc(F)c1,i,i,i,-4.6*,i,i,i,i,i
Cc1c(C(=O)N/N=C/c2cccnc2)nnn1-c1nonc1N,i,i,i,i,i,/,/,/,/
CC(=O)c1ccc(S(=O)(=O)N2CCCCC2C(=O)O)cc1 (configuration not stated),i,i,i,i,i,/,/,/,/
CC1=C(C(N)=O)C(c2cccc(O)c2)n2nc(CCCO)nc2N1 (configuration not stated),i,i,i,-4.7*,i,i,i,i,i
COc1ccc(N2C(=S)NC(C)(C)CC2(C)c2ccc(OC(C)=O)cc2OC(C)=O)cc1 (configuration not stated),i,i,i,-4.6*,i,i,i,i,i
CCCCCCCc1n[nH]c(=S)n1Cc1ccccc1,i,i,i,i,i,/,/,/,/
O=C(Oc1cccc2cccnc12)c1ccco1,i,i,i,i,i,/,/,/,/
CC(C)c1cc(O)c(-c2ccccc2)c(=O)n1-c1ccc(Cl)cc1,i,i,i,i,i,/,/,/,/
Cc1ccccc1N(CC(=O)N1CCN(c2ccccc2)CC1)S(C)(=O)=O,i,i,i,-7.7*,i,i,i,i,i
CCOC(=O)c1cc2c3ccccc3n(CC)c2nc1N,i,i,i,-5.8*,i,i,i,i,i
COc1ccc(N2CCN(C3CCCCC3NS(=O)(=O)c3ccc(Cl)cc3)CC2)cc1 (configuration not stated),i,i,i,-7.6*,i,i,i,i,i
O=C(c1nc2ccccc2s1)N1CCN(c2ccccn2)CC1,/,/,i,i,i,/,/,/,/
N#Cc1c(N)n(-c2ccccc2)c(=O)c2cc([N+](=O)[O-])ccc12,i,i,i,i,i,/,/,/,/
CS/C(N)=N/C(=S)Nc1cccc(Cl)c1,i,i,i,-4.6*,i,i,i,i,i

# Source: PubChem BioAssay (Johns Hopkins Ion Channel Center)
